Measurements published in ChEMBL document CHEMBL4145619, “Computer-Assisted Discovery of Retinoid X Receptor Modulating Natural Products and Isofunctional Mimetics” (J Med Chem, 2018).
pEC50: −log10 of the molar value. Calls of active or inactive are those of the source. The calls are words filed in the database; no cut-off is given here.

How the values were obtained:
Type in all cases: cell-based
[1] = molecular target: T1, Retinoic acid receptor RXR-alpha (Homo sapiens, UniProt P19793); experiment: Transactivation of human Gal4-fused RXRalpha LBD expressed in HEK293T cells after 12 to 14 hrs by dual-glo luciferase assay
T1 sequence (P19793 whole entry): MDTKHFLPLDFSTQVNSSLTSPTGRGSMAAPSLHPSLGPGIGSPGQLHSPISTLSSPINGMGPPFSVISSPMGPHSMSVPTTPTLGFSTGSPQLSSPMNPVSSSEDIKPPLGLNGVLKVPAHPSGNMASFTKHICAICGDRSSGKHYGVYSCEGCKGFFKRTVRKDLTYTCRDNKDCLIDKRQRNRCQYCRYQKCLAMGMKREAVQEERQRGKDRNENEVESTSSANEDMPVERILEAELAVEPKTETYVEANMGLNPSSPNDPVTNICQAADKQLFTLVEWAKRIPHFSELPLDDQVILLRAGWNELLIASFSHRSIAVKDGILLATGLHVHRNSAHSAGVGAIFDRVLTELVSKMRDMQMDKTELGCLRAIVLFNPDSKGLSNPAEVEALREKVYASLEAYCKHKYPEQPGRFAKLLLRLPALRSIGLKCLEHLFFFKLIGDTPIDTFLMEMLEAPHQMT
Method in brief: (§1)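 Gal4-hybrid reporter gene assay in HEK293T cells with the RXRα, RXRβ or RXRγ construct. Dose–response curves give EC50 and fold activation as mean ± SEM from n ≥ 4 independent experiments in duplicate.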

[2] = molecular target: T2, Retinoic acid receptor RXR-beta (Homo sapiens, UniProt P28702); experiment: Transactivation of human Gal4-fused RXRbeta LBD expressed in HEK293T cells after 12 to 14 hrs by dual-glo luciferase assay; method in brief: as §1
T2 sequence (P28702 whole entry): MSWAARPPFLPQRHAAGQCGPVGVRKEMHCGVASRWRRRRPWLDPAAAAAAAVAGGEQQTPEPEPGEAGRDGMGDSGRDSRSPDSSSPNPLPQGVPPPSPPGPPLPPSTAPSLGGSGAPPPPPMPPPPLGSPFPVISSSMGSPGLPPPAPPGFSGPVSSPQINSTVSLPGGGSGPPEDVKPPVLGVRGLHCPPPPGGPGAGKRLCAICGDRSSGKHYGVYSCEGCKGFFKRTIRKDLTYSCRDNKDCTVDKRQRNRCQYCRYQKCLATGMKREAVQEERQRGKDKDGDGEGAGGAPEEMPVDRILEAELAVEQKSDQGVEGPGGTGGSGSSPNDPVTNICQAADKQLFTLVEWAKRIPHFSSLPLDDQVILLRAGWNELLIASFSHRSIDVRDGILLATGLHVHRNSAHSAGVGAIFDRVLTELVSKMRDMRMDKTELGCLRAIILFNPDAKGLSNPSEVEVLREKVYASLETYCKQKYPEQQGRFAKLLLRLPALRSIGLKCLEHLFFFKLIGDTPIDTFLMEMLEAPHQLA

[3] = molecular target: T3, Retinoic acid receptor RXR-gamma (Homo sapiens) (UniProt P48443); experiment: Transactivation of human Gal4-fused RXRgamma LBD expressed in HEK293T cells at 50 uM after 12 to 14 hrs by dual-glo luciferase assay
T3 sequence (whole entry): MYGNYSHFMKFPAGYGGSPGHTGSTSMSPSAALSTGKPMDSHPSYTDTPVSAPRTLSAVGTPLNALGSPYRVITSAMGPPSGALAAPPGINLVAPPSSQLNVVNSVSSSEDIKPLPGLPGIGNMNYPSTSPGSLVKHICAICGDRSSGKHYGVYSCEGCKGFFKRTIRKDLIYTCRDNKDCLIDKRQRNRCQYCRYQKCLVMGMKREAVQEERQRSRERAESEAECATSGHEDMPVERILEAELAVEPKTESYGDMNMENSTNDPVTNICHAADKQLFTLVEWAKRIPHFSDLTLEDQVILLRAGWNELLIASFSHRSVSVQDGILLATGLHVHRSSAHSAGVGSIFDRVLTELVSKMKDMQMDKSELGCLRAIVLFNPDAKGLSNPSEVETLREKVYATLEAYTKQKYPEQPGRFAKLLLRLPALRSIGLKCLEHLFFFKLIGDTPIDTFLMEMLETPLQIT

[4] = molecular target: T4, Retinoic acid receptor RXR-alpha (Homo sapiens) (UniProt P19793); experiment: Transactivation of human Gal4-fused RXRalpha LBD expressed in HEK293T cells after 12 to 14 hrs by dual-glo luciferase assay relative to bexarotene
T4 sequence (whole entry): T1 sequence (P19793 whole entry)

[5] = molecular target: T5, Retinoic acid receptor RXR-beta (Homo sapiens) (UniProt P28702); experiment: Transactivation of human Gal4-fused RXRbeta LBD expressed in HEK293T cells after 12 to 14 hrs by dual-glo luciferase assay relative to bexarotene
T5 sequence (whole entry): T2 sequence (P28702 whole entry)

[6] = molecular target: T6, Retinoic acid receptor RXR-gamma (Homo sapiens, UniProt P48443); experiment: Transactivation of human Gal4-fused RXRgamma LBD expressed in HEK293T cells after 12 to 14 hrs by dual-glo luciferase assay; method in brief: as §1
T6 sequence (P48443 whole entry): T3 sequence (whole entry)

[7] = molecular target: T3, Retinoic acid receptor RXR-gamma (Homo sapiens); experiment: Transactivation of human Gal4-fused RXRgamma LBD expressed in HEK293T cells after 12 to 14 hrs by dual-glo luciferase assay relative to bexarotene
[8] = molecular target: T5, Retinoic acid receptor RXR-beta (Homo sapiens); experiment: Transactivation of human Gal4-fused RXRbeta LBD expressed in HEK293T cells at 50 uM after 12 to 14 hrs by dual-glo luciferase assay
[9] = molecular target: T4, Retinoic acid receptor RXR-alpha (Homo sapiens); experiment: Transactivation of human Gal4-fused RXRalpha LBD expressed in HEK293T cells at 50 uM after 12 to 14 hrs by dual-glo luciferase assay
[10] = molecular target: T7, Retinoid X receptor (Homo sapiens) (UniProt P28702+P48443+P19793); experiment: Transactivation of RXR in human HepG2 cells assessed as induction of ABCA1 mRNA expression at 10 uM after 8 hrs by qRT-PCR analysis
Method in brief: (§2)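 HepG2 cells were treated and ABCA1 or ApoE mRNA levels measured. Results are given as mean fold induction versus 0.1% DMSO vehicle ± SEM, n = 3. Significance was set at p < 0.05, 0.01 or 0.001.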

[11] = molecular target: T7, Retinoid X receptor (Homo sapiens); experiment: Transactivation of RXR in human HepG2 cells assessed as induction of apoE mRNA expression at 10 uM after 8 hrs by qRT-PCR analysis; method in brief: as §2
[12] = molecular target: T4, Retinoic acid receptor RXR-alpha (Homo sapiens); experiment: Transactivation of human Gal4-fused RXRalpha LBD expressed in HEK293T cells at 30 uM after 12 to 14 hrs by dual-glo luciferase assay
Method in brief: (§3)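 Single-concentration selectivity profiling in Gal4-hybrid reporter gene assays in HEK293T cells. Each nuclear receptor construct (RAR, PPAR, LXR, FXR, CAR, VDR, PXR, RXR) was tested at 30 μM.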

HepG2 = experiment: Cytotoxicity against human HepG2 cells assessed as reduction in cell viability up to 100 uM after 48 hrs by WST1 assay; details: hepg2, 48 h
[13] = molecular target: T7, Retinoid X receptor (Homo sapiens); experiment: Transactivation of RXR in human HepG2 cells assessed as induction of ABCA1 mRNA expression at 30 uM after 8 hrs by qRT-PCR analysis; method in brief: as §2
[14] = molecular target: T7, Retinoid X receptor (Homo sapiens); experiment: Transactivation of RXR in human HepG2 cells assessed as induction of apoE mRNA expression at 30 uM after 8 hrs by qRT-PCR analysis; method in brief: as §2
[15] = molecular target: T8, Peroxisome proliferator-activated receptor gamma (Homo sapiens) (UniProt P37231); experiment: Transactivation of human Gal4-fused PPARgamma LBD expressed in HEK293T cells at 30 uM after 12 to 14 hrs by dual-glo luciferase assay; method in brief: as §3
T8 sequence (whole entry): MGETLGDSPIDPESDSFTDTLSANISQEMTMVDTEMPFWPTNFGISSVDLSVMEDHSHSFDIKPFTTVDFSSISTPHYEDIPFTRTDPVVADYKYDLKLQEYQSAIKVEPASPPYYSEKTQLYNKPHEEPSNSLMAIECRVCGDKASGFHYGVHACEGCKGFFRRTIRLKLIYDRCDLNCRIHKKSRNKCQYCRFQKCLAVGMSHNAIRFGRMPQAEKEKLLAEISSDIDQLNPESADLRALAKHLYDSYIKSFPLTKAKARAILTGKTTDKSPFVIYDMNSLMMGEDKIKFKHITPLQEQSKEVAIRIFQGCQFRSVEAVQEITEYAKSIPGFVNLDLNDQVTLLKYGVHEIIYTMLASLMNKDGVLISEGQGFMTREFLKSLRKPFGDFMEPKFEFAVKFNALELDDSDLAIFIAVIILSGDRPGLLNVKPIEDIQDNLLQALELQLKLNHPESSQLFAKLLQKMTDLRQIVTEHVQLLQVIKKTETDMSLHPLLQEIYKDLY

SMILES	pEC50 [1]	pEC50 [2]	fold change (FC) [4]	fold change (FC) [5]	pEC50 [6]	fold change (FC) [7]	further results
Cc1ccc(C)n1-c1ccc(SCC(=O)O)cc1	< 4.52	< 4.52	–	–	–	–	Activity [3]: inactive
Cc1c2c(n(-c3ccc(CCCC(=O)O)cc3)c1C)CCC(F)(F)C2	5.04	5.66	56	64	5.60	7	–
Cc1ccc(C)n1C(CC1CCCC1)C(=O)O (centres undefined)	–	–	–	–	–	–	Activity [3]: inactive; Activity [8]: inactive; Activity [9]: inactive
Cc1ccc(C)n1-c1ccc(CCCC(=O)O)cc1	5.37	5.18	31	48	4.61	11	–
CC(C)=C(C)c1ccc(-c2cnc(CCC(=O)O)o2)cc1	5.10	4.80	2.8	3.2	4.85	2	–
CCC(C)[C@@H]1C(=O)/C(=C(/O)[C@@H]2[C@@H]3[C@H](C)C[C@H](C)C[C@@H]3C=C[C@@H]2[C@]2(C)O[C@H]2C)C(=O)N1C (some centres undefined)	–	–	–	–	–	–	Activity [9]: inactive
C/C=C/c1ccc2c(c1)[C@@H](C)[C@H](c1ccc(O)cc1)O2	–	–	–	–	–	–	Activity [9]: inactive
Cc1c2c(n(C[C@H]3CC[C@H](C(=O)O)CC3)c1C)CCC(F)(F)C2	4.62	4.57	69	99	4.30	18	–

The next lines start with results.

pEC50 [1]	pEC50 [2]	fold change (FC) [4]	fold change (FC) [5]	pEC50 [6]	fold change (FC) [7]	SMILES	further results
4.63	4.86	26	30	4.57	11	Cc1ccc(-n2c(C)c(C)c3c2CCC(F)(F)C3)cc1O	–
–	–	69	121	–	44	Cc1c2c(n(-c3ccc(CC(=O)O)cc3)c1C)CCC(F)(F)C2	Activity [10]: Active; Activity [11]: Active
4.59	4.49	13	7	4.48	7	C=C[C@@]1(C)CC[C@H]2C(=CC[C@@H]3[C@]2(C)CCC[C@@]3(C)C(=O)O)C1 [ISOPIMARIC ACID]	Activity [12]: Active; Activity (HepG2): Toxic; Activity [13]: Active; Activity [14]: Active
4.38	4.38	9	6	4.38	6	CC(C)c1ccc2c(c1)CC[C@H]1[C@](C)(C(=O)O)CCC[C@]21C [DEHYDROABIETIC ACID]	Activity [12]: Active; Activity (HepG2): Toxic; Activity [13]: Active; Activity [14]: Active; Activity [15]: Active
